From PubChem
Rows were chosen to be rich in hits. Some 4% of all compounds tested hit in one or more screens of this group.
KCNQ1 pot = potentiators or activators of KCNQ1 channel, primary screen, cell-based, thallium flux, high-throughput; B-score at 10 µM; CHO-K1 KCNQ1, thallium flux FluxOR fluorescence; active compounds read high; AID 2648, 2010; Potassium voltage-gated channel subfamily KQT member 1 (Homo sapiens), P51787; 310,000 tested, 0.35% active;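 active = fluorescence ratio B-score, a plate-corrected score, at least three library SD, with initial intensity B-score within 5 SD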
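assay system = CHO-K1 cells stably expressing KCNQ1 | medium = assay buffer, equal DMSO in all wells | timing = 37 °C overnight plating, 90-min dark dye load, 20-min compound pretreatment | measured by = kinetic FluxOR thallium fluorescence, 10-s 1-Hz baseline, 110-s post-stimulus read | measure = fluorescence change relative to baseline, converted to B score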
PHOSPHO1 inh = PubChem AID 1565; Phosphoethanolamine/phosphocholine phosphatase (Homo sapiens), Q8TCT1; recombinant PHOSPHO1, absorbance phosphatase assay; inhibition, % at 13.3 µM; 290,000 tested, 1.1% active; in the data active = inhibition above about 60%
KCNK9 inh = KCNK9 potassium channel inhibitors, primary screen, HEK293 cells, thallium flux. FluxOR thallium flux fluorescence; active compounds read low. B-score at 10 µM. 310,000 tested, 1.2% active. AID 488922, 2010;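 active = ratio B-score over 3 SD below the library mean, with starting fluorescence within 5 SD of its mean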;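 note: negative B-score means less thallium flux so channel inhibition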
KCNQ1 block = inhibitors of human KCNQ1 channel, primary screen, cell-based, thallium flux, high-throughput. 310,000 tested, 1.3% active. Potassium voltage-gated channel subfamily KQT member 1 (Homo sapiens), P51787. B-score at 10 µM. CHO-K1 KCNQ1, FluxOR thallium flux fluorescence; active compounds read high;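 active = compounds whose thallium flux B-score, printed positive for inhibition, exceeds three library SD while starting fluorescence stays within three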;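 note: channel opened by potassium depolarization with thallium stimulus after 20 min compound exposure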
hERG protect = hERG rescue from dofetilide block, primary screen, cell-based, CHO-hERG, FluxOR thallium flux, dofetilide IC70; Voltage-gated inwardly rectifying potassium channel KCNH2 (Homo sapiens), Q12809; dofetilide IC70 present; activation (rescue from dofetilide block), less the hit threshold, % at 10 µM; 310,000 tested, 0.51% active; AID 1511, 2009;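 active = activation above the mean of controls blocked by dofetilide plus 5 SD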;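 note: thallium influx through hERG after potassium depolarization seen as dye fluorescence rise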
Target sequence (Q12809 whole entry, looked up): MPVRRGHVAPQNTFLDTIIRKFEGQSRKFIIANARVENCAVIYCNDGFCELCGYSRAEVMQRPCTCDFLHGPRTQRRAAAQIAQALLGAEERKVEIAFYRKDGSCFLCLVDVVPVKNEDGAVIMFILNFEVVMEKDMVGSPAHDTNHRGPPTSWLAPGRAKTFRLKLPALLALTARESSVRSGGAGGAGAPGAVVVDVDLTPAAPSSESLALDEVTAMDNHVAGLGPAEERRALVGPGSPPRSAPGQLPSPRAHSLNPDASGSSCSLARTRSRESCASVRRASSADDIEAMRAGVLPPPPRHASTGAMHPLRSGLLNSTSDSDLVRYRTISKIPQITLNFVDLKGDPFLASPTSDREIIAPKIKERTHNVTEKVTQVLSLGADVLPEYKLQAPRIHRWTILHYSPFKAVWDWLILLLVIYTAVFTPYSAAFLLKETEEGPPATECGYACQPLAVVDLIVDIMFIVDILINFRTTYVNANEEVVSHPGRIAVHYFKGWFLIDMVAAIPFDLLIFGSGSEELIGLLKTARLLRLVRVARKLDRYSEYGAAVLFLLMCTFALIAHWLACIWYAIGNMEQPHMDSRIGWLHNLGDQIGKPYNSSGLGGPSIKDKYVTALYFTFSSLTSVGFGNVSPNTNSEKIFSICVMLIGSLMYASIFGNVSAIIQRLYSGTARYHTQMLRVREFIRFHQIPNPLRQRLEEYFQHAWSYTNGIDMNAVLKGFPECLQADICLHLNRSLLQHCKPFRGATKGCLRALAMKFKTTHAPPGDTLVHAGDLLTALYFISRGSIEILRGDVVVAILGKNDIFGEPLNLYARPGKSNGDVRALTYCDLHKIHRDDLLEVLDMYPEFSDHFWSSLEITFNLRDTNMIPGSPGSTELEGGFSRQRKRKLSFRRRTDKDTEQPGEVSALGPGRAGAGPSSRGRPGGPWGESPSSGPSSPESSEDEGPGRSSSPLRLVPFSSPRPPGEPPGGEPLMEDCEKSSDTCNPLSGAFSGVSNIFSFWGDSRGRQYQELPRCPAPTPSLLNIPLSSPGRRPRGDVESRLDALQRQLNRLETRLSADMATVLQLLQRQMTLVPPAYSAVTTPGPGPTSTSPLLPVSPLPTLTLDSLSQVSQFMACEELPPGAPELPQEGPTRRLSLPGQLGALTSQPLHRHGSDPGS
KCNK3 block = human KCNK3 channel inhibitors, primary screen, CHO cells, FluxOR thallium flux, B-score; AID 602410, 2012; FluxOR fluorescence; active compounds read low; 340,000 tested, 0.84% active; B-score at 10 µM; Potassium channel subfamily K member 3 (Homo sapiens), O14649;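 active = B-score under library mean minus 4 SD, starting fluorescence ratio at most library mean plus 5 SD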;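 note: more negative B-score means stronger inhibition of thallium flux through KCNK3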
Active calls of the source: *.

For O=C(c1cccn2c(=O)c3cc4ccccc4cc3nc12)N1CCN(c2ccccc2)CC1 the results were KCNQ1 pot inactive, PHOSPHO1 inh 100.3*, KCNK9 inh inactive, KCNQ1 block inactive and hERG protect -7.9.
Cc1ccc(S(=O)(=O)N/N=C\c2cn(CC(N)=O)c3ccccc23)cc1C was read as KCNQ1 pot inactive, PHOSPHO1 inh 31.3, KCNK9 inh inactive, KCNQ1 block inactive, hERG protect -14.2 and KCNK3 block inactive.
NCC1CCC(C(=O)Oc2ccc(CCC(=O)O)cc2)CC1 (stereo unspecified) was read as KCNQ1 pot inactive, KCNK9 inh inactive, KCNQ1 block inactive, hERG protect -3.9 and KCNK3 block inactive.
`CCN(CC)S(=O)(=O)c1cccc(-c2nnc(SCc3nnc(-c4ccccc4)o3)n2C)c1` gave KCNQ1 pot inactive, PHOSPHO1 inh -11.8, KCNK9 inh inactive, KCNQ1 block inactive, hERG protect -12.9 and KCNK3 block inactive.
Cn1nc(Cc2n[nH]c(=S)n2C)c2ccccc2c1=O was read as KCNQ1 pot inactive, PHOSPHO1 inh 32.1, KCNK9 inh inactive, KCNQ1 block inactive, hERG protect -3.7 and KCNK3 block inactive.
`CC(C)OC(=O)c1nnc(-c2ccccc2)nc1OC(C)C` gave KCNQ1 pot inactive, PHOSPHO1 inh -2.2, KCNK9 inh inactive, KCNQ1 block inactive, hERG protect -4.7 and KCNK3 block inactive.
For Cc1nnc(NC(=O)c2sc3ccccc3c2Cl)s1 the results were KCNQ1 pot inactive, PHOSPHO1 inh -1.6, KCNK9 inh inactive, KCNQ1 block inactive, hERG protect -4.0 and KCNK3 block inactive.
Screening Cc1ccc(C(=O)NCc2ccccn2)cc1Cl returned KCNQ1 pot inactive, PHOSPHO1 inh 60.1*, KCNK9 inh inactive, KCNQ1 block inactive, hERG protect -16.6 and KCNK3 block inactive.
Screening NNC(=O)c1cc2c(N3CCC(Cc4ccccc4)CC3)ncnc2s1 returned KCNQ1 pot inactive, PHOSPHO1 inh 8.1, KCNK9 inh inactive, KCNQ1 block 6*, hERG protect -21.5 and KCNK3 block inactive.
O=C(Nc1ccc(Cc2ccncc2)cc1)c1cccc([N+](=O)[O-])c1 was read as KCNQ1 pot inactive, PHOSPHO1 inh -1.1, KCNK9 inh inactive, KCNQ1 block inactive, hERG protect 9.8* and KCNK3 block inactive.
`O=C(NCc1ccco1)c1cc2sccc2n1Cc1ccccc1` gave KCNQ1 pot inactive, PHOSPHO1 inh -15.8, KCNK9 inh -6.94*, KCNQ1 block inactive, hERG protect -7.1 and KCNK3 block inactive.
Screening Cc1cc(N2CCN(c3cccc(C)c3C)CC2)nc(-c2ccccc2)n1 returned KCNQ1 pot inactive, PHOSPHO1 inh 20.6, KCNK9 inh -6.57*, KCNQ1 block inactive, hERG protect -6.7 and KCNK3 block inactive.
Screening CCOc1ccc(CN2CCNC(=O)C2CC(=O)NCc2csc(C)n2)cc1 (stereo unspecified) returned KCNQ1 pot inactive, PHOSPHO1 inh 2.5, KCNK9 inh inactive, KCNQ1 block inactive, hERG protect 0.1 and KCNK3 block inactive.
CCOC(=O)Cc1csc(NC(=O)COc2cccc(C)c2)n1 was read as KCNQ1 pot inactive, PHOSPHO1 inh 35.7, KCNK9 inh inactive, KCNQ1 block inactive, hERG protect -9.9 and KCNK3 block inactive.
For COC(=O)c1cc(S(=O)(=O)NCC2CCN(CCc3ccc(OC)cc3)CC2)cn1C the results were KCNQ1 pot inactive, PHOSPHO1 inh 15.9, KCNK9 inh inactive, KCNQ1 block inactive, hERG protect -5.3 and KCNK3 block inactive.
For Cc1ccc(S(=O)(=O)NC(C(=O)Oc2ccc3c(C(F)(F)F)cc(=O)oc3c2)c2ccccc2)cc1 (stereo unspecified) the results were KCNQ1 pot inactive, PHOSPHO1 inh -21.7, KCNK9 inh inactive, KCNQ1 block 6*, hERG protect -11.8 and KCNK3 block inactive.
Screening CN(c1ccccc1)S(=O)(=O)c1ccc(C(=O)NNC(=O)c2ccccc2F)cc1 returned KCNK3 block inactive.
Screening CC(=O)c1cc(CC=C(C)C)c(O)c(CC=C(C)C)c1O returned KCNQ1 pot inactive, PHOSPHO1 inh -14.5, KCNK9 inh inactive, KCNQ1 block inactive, hERG protect -6.8 and KCNK3 block inactive.
`CCCN(CC1CC1)C(=S)Nc1ccccc1F` gave KCNQ1 pot inactive, PHOSPHO1 inh 46.4, KCNK9 inh inactive, KCNQ1 block inactive, hERG protect 11.1* and KCNK3 block inactive.
Screening CS(=O)(=O)C1=NSC2=NC(=O)/C(=C\c3cccn3-c3ccccc3Cl)C(=N)N21 returned KCNQ1 pot inactive, PHOSPHO1 inh -0.8, KCNK9 inh inactive, KCNQ1 block 10*, hERG protect -35.5 and KCNK3 block inactive.
Screening COc1ccc(S(=O)(=O)Nc2cccc3c2O[C@H](CN(C)S(=O)(=O)c2ccc(Cl)cc2)[C@H](C)CN([C@H](C)CO)C3=O)cc1 returned KCNK3 block inactive.
O=C(Oc1ccc(Br)cc1C(=S)N1CCCC1)c1ccccc1Cl was read as KCNQ1 pot inactive, PHOSPHO1 inh 4.4, KCNK9 inh -7.99*, KCNQ1 block inactive, hERG protect -4.8 and KCNK3 block inactive.
Screening Cc1ccc(NC(=O)C(=O)NNC(=O)c2cccs2)cc1 returned KCNQ1 pot 40*, PHOSPHO1 inh 19.9, KCNK9 inh inactive, KCNQ1 block inactive, hERG protect 20.4* and KCNK3 block inactive.
`CCn1nc(C(=O)OCC(=O)c2ccc(F)cc2)c2ccccc2c1=O` gave KCNQ1 pot inactive, PHOSPHO1 inh -5.3, KCNK9 inh inactive, KCNQ1 block inactive, hERG protect -1.7 and KCNK3 block inactive.
Cc1ccccc1NC1=NC(=S)N(c2ccccc2)C12CCCCC2 was read as KCNQ1 pot 15*, PHOSPHO1 inh 20.7, KCNK9 inh inactive, KCNQ1 block inactive, hERG protect 11.9* and KCNK3 block inactive.
